# Calls of active or inactive are those of the source. The calls are words filed in the database; no cut-off is given here.
# Key:
# [1] = biological target: Eukaryotic initiation factor 4A-I (Oryctolagus cuniculus) (UniProt P29562); experiment: Inhibition of eIF4A1-mediated FF/HCV/Ren cap-dependent mRNA translation in rabbit reticulocyte lysate by reporter gene assay
# [2] = biological target: T1, Eukaryotic initiation factor 4A-I (Homo sapiens, UniProt P60842); experiment: Inhibition of eIF4A1-mediated protein synthesis in human HeLA cells assessed as inhibition of [35S]Met incorporation by scintillation counting; format: cell-based
# T1 sequence (P60842 whole entry): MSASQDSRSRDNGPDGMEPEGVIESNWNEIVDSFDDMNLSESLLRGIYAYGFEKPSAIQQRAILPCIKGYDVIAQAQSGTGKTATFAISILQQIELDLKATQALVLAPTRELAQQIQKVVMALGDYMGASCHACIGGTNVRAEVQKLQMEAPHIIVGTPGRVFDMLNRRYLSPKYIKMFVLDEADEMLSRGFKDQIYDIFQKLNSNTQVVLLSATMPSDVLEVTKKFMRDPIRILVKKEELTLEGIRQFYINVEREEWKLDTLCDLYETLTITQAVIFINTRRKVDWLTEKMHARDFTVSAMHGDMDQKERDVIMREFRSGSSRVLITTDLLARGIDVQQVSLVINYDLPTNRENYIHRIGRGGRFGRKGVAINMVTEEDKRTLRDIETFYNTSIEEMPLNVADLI
# How it was run: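 HeLa cells treated with compound or DMSO vehicle. Protein synthesis measured as 35S-Met incorporation, normalised to total protein content and expressed relative to the DMSO control. Values are the average of duplicates with the error of the mean.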
# Mus musculus [3] = experiment: Hematotoxicity in C57Bl/6 mouse assessed as effect on CD4 T cells at 0.2 mg/kg, ip administered for 5 days measured 2 hrs post last dose by FACS analysis; format: organism-based, T-cell; design: dose 0.2 mg/kg, route intraperitoneal; conditions: in vivo
# [4] = Metabolic stability in mouse liver microsomes assessed as compound remaining after 1 hr; format: ADME, Microsome; conditions: read-out: Stability
# How it was run: (§1)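 Incubation with human or murine liver microsomes, read as percent compound remaining after 1 h.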
# [5] = biological target: T1, Eukaryotic initiation factor 4A-I; experiment: Inhibition of eIF4A1-mediated protein synthesis in human BJAB cells assessed as inhibition of [35S]Met incorporation after 72 hr by scintillation counting; format: cell-based
# How it was run: (§2)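 BJAB lymphoma cells exposed to compound for 1 h or 72 h. Protein synthesis measured as 35S-Met incorporation, normalised to total protein content and expressed relative to DMSO vehicle. Duplicates.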
# [6] = Solubility of the compound at pH 5; format: physicochemical; conditions: buffer
# How it was run: (§3)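 Solubility measured at pH 5.0, 6.2 and 7.4.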
# [7] = Solubility of the compound at pH 6.2; format: physicochemical; conditions: buffer; how it was run: as §3
# Mus musculus [8] = experiment: Hematotoxicity in C57Bl/6 mouse assessed as effect on Ly-6G myeloid cells at 0.2 mg/kg, ip administered for 5 days measured 2 hrs post last dose by FACS analysis; format: organism-based; design: dose 0.2 mg/kg, route intraperitoneal; conditions: in vivo
# Mus musculus [9] = experiment: Hematotoxicity in C57Bl/6 mouse assessed as effect on […] T cells at 0.2 mg/kg, ip administered for 5 days measured 2 hrs post last dose by FACS analysis; format: organism-based, T-cell; design: dose 0.2 mg/kg, route intraperitoneal; conditions: in vivo
# [10] = biological target: T1, Eukaryotic initiation factor 4A-I; experiment: Inhibition of recombinant eIF4A1 assessed as depletion of eIF4A1/2 from eIF4F complex at 1 to 10 uM after 1 hr by Western blot analysis
# How it was run: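 eIF4F complex isolated by m7GTP affinity purification. Eluates resolved on 10% SDS-PAGE, then Western blot for eIF4E and eIF4AI/II.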
# [11] = Metabolic stability in human liver microsomes assessed as compound remaining after 1 hr; format: ADME, Microsome; conditions: read-out: Stability; how it was run: as §1
# BJAB = experiment: Cytotoxicity against human BJAB cells after 72 hrs by PI-staining based flow cytometric analysis; format: functional, cell-based
# How it was run: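 BJAB cells exposed 72 h to a concentration series. Viability by propidium iodide staining and flow cytometry, plotted relative to vehicle (DMSO). Mean of three experiments.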
# [12] = Permeability of the compound by PAMPA assay at pH 5; format: ADME
# [13] = biological target: T1, Eukaryotic initiation factor 4A-I; experiment: Inhibition of eIF4A1-mediated protein synthesis in human BJAB cells assessed as inhibition of [35S]Met incorporation after 1 hr by scintillation counting; format: cell-based; how it was run: as §2
# [14] = Plasma protein binding in human after 4 hrs; format: ADME, cell-free; conditions: read-out: PPB (converted)
# How it was run: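 Human plasma protein binding measured after 4 h exposure.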
# [15] = Permeability of the compound by PAMPA assay at pH 7.4; format: ADME
# [16] = Permeability of the compound by PAMPA assay at pH 6.2; format: ADME
# [17] = biological target: T1, Eukaryotic initiation factor 4A-I; experiment: Inhibition of recombinant eIF4A1 assessed as eIF4A1/[32P]mRNA complex formation after 10 mins by scintillation counting
# How it was run: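 Binding of eIF4AI to radiolabelled RNA. Mean of three experiments with standard error of the mean.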
# [18] = Solubility of the compound at pH 7.4; format: physicochemical; conditions: buffer; how it was run: as §3
# [19] = biological target: T1, Eukaryotic initiation factor 4A-I; experiment: Inhibition of recombinant eIF4A1 assessed as eIF4A1/[32P]mRNA complex formation at 1 to 10 uM after 10 mins by scintillation counting in presence of hippuristanol
# [20] = Metabolic stability in human plasma assessed as compound remaining after 3 hrs; format: ADME, cell-free; conditions: read-out: Stability
# How it was run: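 Stability in human plasma measured as percent compound remaining after 3 h.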
# Mus musculus [21] = experiment: Hematotoxicity in C57Bl/6 mouse assessed as effect on B220 pre-B/B cells at 0.2 mg/kg, ip administered for 5 days measured 2 hrs post last dose by FACS analysis; format: organism-based; design: dose 0.2 mg/kg, route intraperitoneal; conditions: in vivo
# lymphoma = experiment: Potentiation of doxorubicin antitumor activity against mouse Eu-myc/myr-AKT lymphoma cells xenografted in C57Bl/6 mouse assessed as tumor-free survival at 0.2 mg/kg, ip administered daily for 5 days; format: functional, organism-based; design: dose 0.2 mg/kg
# How it was run: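 C57Bl/6 mice, 6-8 weeks old, received 10^6 Eμ-myc/(myr)Akt lymphoma cells intravenously. Dosing began when tumours were palpable: test agent 0.2 mg/kg i.p. daily for 5 d in PEG 400/5.2% Tween 80, with doxorubicin 10 mg/kg given once on day 2. n=5 per group. Read-out was tumour-free survival (Kaplan-Meier).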
# Sequence of Eukaryotic initiation factor 4A-I (Oryctolagus cuniculus) (P29562 whole entry): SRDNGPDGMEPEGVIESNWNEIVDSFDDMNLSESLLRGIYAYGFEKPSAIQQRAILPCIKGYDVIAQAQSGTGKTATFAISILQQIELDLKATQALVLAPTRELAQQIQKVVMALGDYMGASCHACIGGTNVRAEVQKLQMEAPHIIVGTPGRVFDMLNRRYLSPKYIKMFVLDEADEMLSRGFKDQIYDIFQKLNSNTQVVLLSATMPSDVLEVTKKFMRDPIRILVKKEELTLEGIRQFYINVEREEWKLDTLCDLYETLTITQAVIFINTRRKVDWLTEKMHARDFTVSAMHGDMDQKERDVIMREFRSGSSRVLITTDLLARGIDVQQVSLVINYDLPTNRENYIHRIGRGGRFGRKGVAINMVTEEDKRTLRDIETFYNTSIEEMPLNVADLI
smiles,measurement,setting,value
COc1ccc(C23Oc4cc(OC)cc(OC)c4C2(O)C(O)C(C(=O)NOCC2CC2)C3c2ccccc2)cc1 (racemic),inhibition,[1],Active
COc1ccc(C23Oc4cc(OC)cc(OC)c4C2(O)C(O)C(C(=O)NOCCOCCOCCNC(C)=O)C3c2ccccc2)cc1 (racemic),inhibition,[2],Active
same,inhibition,[1],Active
COc1ccc([C@@]23Oc4cc(OC)cc(OC)c4[C@]2(O)[C@H](O)[C@H](C(=O)c2ccc(CO)o2)[C@H]3c2ccccc2)cc1,inhibition,[1],Active
CONC(=O)[C@H]1[C@@H](O)[C@@]2(O)c3c(OC)cc(OC)cc3O[C@@]2(c2ccc(OC)cc2)[C@@H]1c1ccccc1,Activity,Mus musculus [3],Non-toxic
same,remaining at 1 h,[4],> 95%
same,IC50,[5],0.5 nM
same,solubility,[6],> 150 mg/mL
same,solubility,[7],> 150 mg/mL
same,Activity,Mus musculus [8],Non-toxic
same,Activity,Mus musculus [9],Non-toxic
same,inhibition,[10],Active
same,remaining at 1 h,[11],> 95%
same,IC50,BJAB,1.5 nM
same,permeability,[12],permeable
same,IC50,[13],20 nM
same,inhibition,[1],Active
same,fraction unbound at 4 h,[14],0.18
same,permeability,[15],permeable
same,permeability,[16],permeable
same,inhibition,[17],Dose-dependent effect
same,solubility,[18],> 150 mg/mL
same,inhibition,[19],inactive
same,remaining at 3 h,[20],100%
same,Activity,Mus musculus [21],Non-toxic
same,Activity,lymphoma,Active
COc1ccc(C23Oc4cc(OC)cc(OC)c4C2(O)C(O)C(C(=O)NOCCO)C3c2ccccc2)cc1 (racemic),inhibition,[2],Active
same,inhibition,[1],Active
COC(=O)[C@H]1[C@@H](O)[C@@]2(O)c3c(OC)cc(O[C@@H]4O[C@@H]([C@H](O)CO)CO[C@H]4OC)cc3O[C@@]2(c2ccc(OC)cc2)[C@@H]1c1ccccc1,inhibition,[5],Active
same,inhibition,[10],Active
same,inhibition,BJAB,Active
same,inhibition,[13],Active
same,inhibition,[17],Dose-dependent effect
same,inhibition,[19],inactive
same,Activity,lymphoma,Active
CONC(=O)[C@@H]1[C@H](O)[C@]2(O)c3c(OC)cc(OC)cc3O[C@]2(c2ccc(OC)cc2)[C@H]1c1ccccc1,inhibition,[1],inactive
CONC(=O)C1C(O)C2(O)c3c(OC)cc(OC)cc3OC2(c2ccc(OC)cc2)C1c1ccccc1 (racemic),inhibition,[1],Active
